Data set [1] in a line: Selectivity index, ratio of IC50 for human SAE cells lacking FASN expression to IC50 for human NCI-H1299 cells expressing FASN expression. In a few lines: (§1)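 Index is the SAEC IC50 divided by the IC50 in the FASN-expressing NSCLC line. IC50s came from MTS viability after 72 h exposure at 37 °C, 5% CO2, DMSO 0.1% v/v. Absorbance was read at 490 nm after 2 h. The fit was % viability against log concentration, with 4 technical repeats and 3 independent experiments. NSCLC lines were grown in RPMI/10% FBS; SAEC in BEGM.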

Data set [2] can be described thus: Selectivity index, ratio of IC50 for human SAE cells lacking FASN expression to IC50 for human NCI-H1650 cells expressing FASN. In a few lines: as §1
The test system of data set [3] is PC-9. As to the kind of experiment: Antiproliferative activity against human PC9 cells harboring FASN expression and EGFR delE746-A750 mutant assessed as reduction in cell viability after 72 hrs by MTS assay. It is filed as functional, cell-based. Conditions: PC-9, 72 h. In a few lines:
(§2)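 ATCC-sourced cells. H1299, H1650, H1703 and PC-9 were grown in RPMI 1640 with 10% FBS. A549 was grown in high-glucose DMEM with 10% FBS and 1 mM pyruvate. SAEC was grown in BEGM. Cells were seeded at 3 × 10^3 per well (H1650 3.5 × 10^3) and left to attach overnight. Serial dilutions from DMSO stocks were added, 0.1% DMSO final, for 72 h at 37 °C, 5% CO2. Medium was replaced, MTS added, and A490 read after 2 h. IC50 was taken from % viability versus log concentration, 3 experiments.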
(In general: Tetrazolium assays rely on reduction of a dye to a coloured formazan, in cell work by metabolically active cells.)

Data set [4] in a line: Cytotoxicity against human SAE cells lacking FASN expression assessed as reduction in cell viability after 72 hrs by MTS assay. It counts as cell-based. The procedure, abridged: as §2
Data set [5] relates to NCI-H1703. As to the kind of experiment: Induction of apoptosis in human NCI-H1703 cells expressing FASN assessed as increase in late apoptotic cells at 5 uM after 72 hrs by Annexin-V FITC/PI staining-based flow cytometry. It counts as functional, cell-based.
The subject of data set [6] is PC-9. As to the kind of experiment: Induction of apoptosis in human PC9 cells harboring FASN expression and EGFR delE746-A750 mutant assessed as increase in late apoptotic cells at 5 uM after 72 hrs by Annexin-V FITC/PI staining-based flow cytometry. It is filed as functional, cell-based. For orientation: In flow cytometry, cells or beads pass a laser one at a time.

Data set [7] is described as follows: Kinetic solubility of the compound in universal buffer at pH 7.4 measured at 25 degC after 24 hrs by UV/Visible spectroscopic analysis. It is filed as physicochemical. Conditions: read-out: Kinetic_solubility.
Data set [8] addresses Fatty acid synthase (Homo sapiens) (UniProt P49327). In words: Inhibition of FASN in human PC9 cells harboring FASN expression and EGFR delE746-A750 mutant assessed as disruption of AKT/FASN positive feedback loop by measuring decrease in FASN expression after 48 hrs by Western immunoblot assay. It counts as cell-based. In a few lines:
(§3)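 PC-9 or H1703 cells were seeded at 8 × 10^5 per 100 mm dish and treated for 48 h at 1 or 5 µM (or 5, 50 and 100 µM). RIPA lysates were BCA-quantified and run on 8% SDS-PAGE, then transferred to PVDF. Blots were probed for FASN, AKT, phospho-AKT S473 and GAPDH and detected by ECL. Bands were quantified by densitometry and normalised to vehicle control.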

Data set [9] shares this target. In words: Inhibition of FASN in human PC9 cells harboring FASN expression and EGFR delE746-A750 mutant assessed as disruption of AKT/FASN positive feedback loop by measuring decrease in FASN expression at 5 uM after 48 hrs by Western immunoblot based densitometric assay relative to control. It counts as cell-based. In a few lines:
as §3
(In general: A western blot detects proteins with antibodies after separation by electrophoresis.)

The target is the same in data set [10]. In words: Inhibition of FASN in human NCI-H1703 cells expressing FASN assessed as disruption of AKT/FASN positive feedback loop by measuring decrease in FASN expression at 1 uM after 48 hrs by Western immunoblot based densitometric assay relative to control. It counts as cell-based. The procedure, abridged: as §3
For data set [11] the target is unchanged. In words: Inhibition of FASN in human NCI-H1703 cells expressing FASN assessed as disruption of AKT/FASN positive feedback loop by measuring decrease in FASN expression at 5 uM after 48 hrs by Western immunoblot based densitometric assay relative to control. It is filed as cell-based. The procedure, abridged:
as §3

Data set [12] has the same target. In words: Inhibition of FASN in human PC9 cells harboring FASN expression and EGFR delE746-A750 mutant assessed as disruption of AKT/FASN positive feedback loop by measuring reduction in AKT expression at 1 uM after 48 hrs by Western immunoblot based densitometric assay relative to control. It is filed as cell-based. In a few lines: as §3
For data set [13] the target is unchanged. In words: Inhibition of FASN in human PC9 cells harboring FASN expression and EGFR delE746-A750 mutant assessed as disruption of AKT/FASN positive feedback loop by measuring reduction in AKT expression at 5 uM after 48 hrs by Western immunoblot based densitometric assay relative to control. It is filed as cell-based. The procedure, abridged:
as §3

The target is the same in data set [14]. As to the kind of experiment: Inhibition of FASN in human NCI-H1703 cells expressing FASN assessed as disruption of AKT/FASN positive feedback loop by measuring decrease in AKT expression at 1 uM after 48 hrs by Western immunoblot based densitometric assay relative to control. It is filed as cell-based. In a few lines: as §3
For data set [15] the target is unchanged. As to the kind of experiment: Inhibition of FASN in human PC9 cells harboring FASN expression and EGFR delE746-A750 mutant assessed as disruption of AKT/FASN positive feedback loop by measuring reduction in phosphorylated AKT expression at 1 uM after 48 hrs by Western immunoblot based densitometric assay relative to control. It counts as cell-based. The procedure, abridged: as §3

For data set [16] the target is unchanged. As to the kind of experiment: Inhibition of FASN in human PC9 cells harboring FASN expression and EGFR delE746-A750 mutant assessed as disruption of AKT/FASN positive feedback loop by measuring reduction in phosphorylated AKT expression at 5 uM after 48 hrs by Western immunoblot based densitometric assay relative to control. It is filed as cell-based. In a few lines:
as §3

The target is the same in data set [17]. In words: Inhibition of FASN in human NCI-H1703 cells expressing FASN assessed as disruption of AKT/FASN positive feedback loop by measuring decrease in phosphorylated AKT expression at 1 uM after 48 hrs by Western immunoblot based densitometric assay relative to control. It is filed as cell-based. In a few lines:
as §3

The target is the same in data set [18]. In words: Inhibition of FASN in human NCI-H1703 cells expressing FASN assessed as disruption of AKT/FASN positive feedback loop by measuring decrease in phosphorylated AKT expression at 5 uM after 48 hrs by Western immunoblot based densitometric assay relative to control. It counts as cell-based. In a few lines: as §3
For data set [19] the target is unchanged. As to the kind of experiment: Inhibition of FASN in human NCI-H1703 cells expressing FASN assessed as disruption of AKT/FASN positive feedback loop by measuring decrease in ratio of phosphoAKT/AKT expression at 1 uM after 48 hrs by Western immunoblot based densitometric assay relative to control. It is filed as cell-based. The procedure, abridged:
as §3

The subject of data set [20] is NCI-H1703. In words: Antiproliferative activity against human NCI-H1703 cells expressing FASN assessed as cell viability at 1 uM after 72 hrs in presence of exogenous lipid concentrate by MTS assay. It is filed as functional, cell-based. The procedure, abridged:
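Cells were treated as in the MTS viability assay. After 6 h, chemically defined lipid concentrate was added to 2% v/v final. Incubation continued for a further 72 h, then viability was read by MTS at 490 nm. Cells were treated at 2 µM (PC-9) or 1 µM (H1703). Mean ± SD, n = 3, compared with compound alone.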

Converted amounts (≈) assume the structure as drawn. The source made the active and inactive calls. No cut-off for these calls is given here.

Chain of Fatty acid synthase (Homo sapiens) (P49327 whole entry, looked up): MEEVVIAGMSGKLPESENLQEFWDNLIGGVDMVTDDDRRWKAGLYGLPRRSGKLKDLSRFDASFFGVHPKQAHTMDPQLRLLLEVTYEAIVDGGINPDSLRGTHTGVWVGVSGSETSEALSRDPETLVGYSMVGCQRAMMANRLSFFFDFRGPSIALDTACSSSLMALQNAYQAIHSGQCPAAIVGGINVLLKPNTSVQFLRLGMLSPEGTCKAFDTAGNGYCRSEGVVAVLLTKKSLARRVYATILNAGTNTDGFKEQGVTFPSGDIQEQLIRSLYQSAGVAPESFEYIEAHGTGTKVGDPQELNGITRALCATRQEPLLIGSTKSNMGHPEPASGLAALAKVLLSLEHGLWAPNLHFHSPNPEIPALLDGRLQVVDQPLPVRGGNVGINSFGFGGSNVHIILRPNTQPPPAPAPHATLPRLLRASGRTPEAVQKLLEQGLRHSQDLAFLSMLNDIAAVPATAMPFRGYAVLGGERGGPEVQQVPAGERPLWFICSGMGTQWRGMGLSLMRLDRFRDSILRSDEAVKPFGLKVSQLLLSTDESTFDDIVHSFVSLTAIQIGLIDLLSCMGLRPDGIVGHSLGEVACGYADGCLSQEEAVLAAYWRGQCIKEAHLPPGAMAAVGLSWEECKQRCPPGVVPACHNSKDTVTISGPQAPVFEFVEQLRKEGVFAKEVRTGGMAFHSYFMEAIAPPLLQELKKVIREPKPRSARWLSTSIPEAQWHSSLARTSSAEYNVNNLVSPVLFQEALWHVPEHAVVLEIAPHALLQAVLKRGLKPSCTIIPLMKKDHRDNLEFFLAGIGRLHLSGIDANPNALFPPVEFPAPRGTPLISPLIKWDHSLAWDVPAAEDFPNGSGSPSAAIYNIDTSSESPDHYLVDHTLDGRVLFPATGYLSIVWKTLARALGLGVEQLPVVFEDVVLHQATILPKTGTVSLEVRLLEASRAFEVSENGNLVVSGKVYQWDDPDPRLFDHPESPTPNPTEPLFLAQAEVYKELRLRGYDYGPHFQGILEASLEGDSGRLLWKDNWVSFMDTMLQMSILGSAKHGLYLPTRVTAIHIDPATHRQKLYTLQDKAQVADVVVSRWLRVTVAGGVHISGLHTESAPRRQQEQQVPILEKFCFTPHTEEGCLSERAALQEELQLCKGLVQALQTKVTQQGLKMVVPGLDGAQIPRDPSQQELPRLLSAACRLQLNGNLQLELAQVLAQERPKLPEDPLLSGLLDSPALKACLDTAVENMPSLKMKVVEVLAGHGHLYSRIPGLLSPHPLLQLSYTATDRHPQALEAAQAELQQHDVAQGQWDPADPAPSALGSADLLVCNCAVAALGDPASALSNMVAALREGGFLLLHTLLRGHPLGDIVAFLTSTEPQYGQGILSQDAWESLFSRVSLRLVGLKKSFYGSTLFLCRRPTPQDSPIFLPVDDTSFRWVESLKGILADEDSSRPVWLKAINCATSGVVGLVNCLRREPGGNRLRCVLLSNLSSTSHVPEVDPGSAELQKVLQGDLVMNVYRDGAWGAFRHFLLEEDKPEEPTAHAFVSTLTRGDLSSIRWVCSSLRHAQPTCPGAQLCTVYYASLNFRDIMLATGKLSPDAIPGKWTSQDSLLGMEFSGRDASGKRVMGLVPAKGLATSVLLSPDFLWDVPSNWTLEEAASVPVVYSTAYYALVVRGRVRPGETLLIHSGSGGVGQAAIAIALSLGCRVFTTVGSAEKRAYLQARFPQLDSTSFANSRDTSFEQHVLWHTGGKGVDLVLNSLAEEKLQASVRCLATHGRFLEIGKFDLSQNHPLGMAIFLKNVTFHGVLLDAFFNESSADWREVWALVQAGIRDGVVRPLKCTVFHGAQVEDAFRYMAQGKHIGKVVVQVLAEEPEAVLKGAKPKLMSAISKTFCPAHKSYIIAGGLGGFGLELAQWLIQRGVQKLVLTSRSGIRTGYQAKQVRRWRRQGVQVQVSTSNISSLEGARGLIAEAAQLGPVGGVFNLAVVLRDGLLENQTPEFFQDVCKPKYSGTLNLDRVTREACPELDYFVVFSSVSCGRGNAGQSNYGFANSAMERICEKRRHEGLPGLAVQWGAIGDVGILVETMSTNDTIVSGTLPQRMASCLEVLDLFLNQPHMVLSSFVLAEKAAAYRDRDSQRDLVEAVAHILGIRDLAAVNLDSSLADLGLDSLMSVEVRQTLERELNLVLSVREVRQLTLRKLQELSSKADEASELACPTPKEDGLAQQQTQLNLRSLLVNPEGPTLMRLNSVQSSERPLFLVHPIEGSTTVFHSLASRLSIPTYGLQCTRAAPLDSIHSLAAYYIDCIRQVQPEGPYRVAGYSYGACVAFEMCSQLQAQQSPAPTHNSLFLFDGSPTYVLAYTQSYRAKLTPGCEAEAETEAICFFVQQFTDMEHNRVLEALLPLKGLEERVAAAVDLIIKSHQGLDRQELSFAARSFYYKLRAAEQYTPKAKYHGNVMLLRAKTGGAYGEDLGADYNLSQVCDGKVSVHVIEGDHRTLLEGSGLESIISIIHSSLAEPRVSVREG

As a reminder, the IC50 is the point on the concentration scale where inhibition reaches its midpoint. In the case of `O=C(Oc1ccc(/C=C/c2ccc(OC(=O)c3cc(O)c(O)c(O)c3)cc2)cc1)c1cc(O)c(O)c(O)c1`, the figures for the “Ratio IC50” value in [1] and in data set [2] were 1.5 and 2, respectively. Moreover, the half-inhibitory concentration (IC50) is 2.3 µM in the data set with PC-9 [3] and 5 µM in data set [4]. The outcome in the data set on NCI-H1703 [5] and in the data set on PC-9 [6] was Active. Further, the solubility kinetic at 24 h in data set [7] was found to be 2.5 µM (≈ 1.29 µg/mL). For the same compound, in data set [8], the inhibition entry was “Dose-dependent effect”. The Ratio was 0.49 in [9]; 0.11 to 0.24 in data set [10]; 0.04 in data set [11]; 1.04 in [12]; 0.18 in [13]; 0.34 in data set [14]. Further, the Ratio in data set [15] stood at 0.88; in [16], 0.2; in [17], 0.09; in data set [18], 0.001; in data set [19] it was 0.04. The inhibition result in the data set on NCI-H1703 [20] was “inactive”.

With `O=C(Oc1ccc(/C=C/c2cccc(OC(=O)c3cc(O)c(O)c(O)c3)c2)cc1)c1cc(O)c(O)c(O)c1`, the figures for the “Ratio IC50” value in data set [1] and in data set [2] were 2.2 and 0.5, respectively. Besides, the IC50 worked out at 5 µM in the data set on PC-9 [3] and 6.8 µM in data set [4]. Besides, the outcome in the data set on NCI-H1703 [5] and in the data set on PC-9 [6] was Active. In data set [7], the solubility kinetic at 24 h was found to be 6 µM (≈ 3.1 µg/mL). Besides, the inhibition result in data set [8] was “Dose-dependent effect”. Besides, the Ratio is 0.65 in [9]; 0.38 to 0.39 in data set [10]; 0.08 in data set [11]; 0.58 in [12]; 0.12 in data set [13]; 0.52 in data set [14]. The Ratio in data set [15] turned out to be 0.53; in data set [16], 0.29; in data set [17], 0.57; in [18] it was 0.04; in data set [19] it was 0.16. The inhibition result in the data set on NCI-H1703 [20] is “inactive”.

(Values after ChEMBL document CHEMBL4406830, “Galloyl esters of trans-stilbenes are inhibitors of FASN with anticancer activity on non-small cell lung cancer cells” (Eur J Med Chem, 2019).)
